The values below come from ChEMBL document CHEMBL4715754, “Slowing down fat digestion and absorption by an oxadiazolone inhibitor targeting selectively gastric lipolysis” (2016).

Molecules are shown by their SMILES.

Assay [1] has as its target T1, Pancreatic lipase-related protein 2 (Cavia porcellus) (UniProt P81139).
T1 sequence (whole entry): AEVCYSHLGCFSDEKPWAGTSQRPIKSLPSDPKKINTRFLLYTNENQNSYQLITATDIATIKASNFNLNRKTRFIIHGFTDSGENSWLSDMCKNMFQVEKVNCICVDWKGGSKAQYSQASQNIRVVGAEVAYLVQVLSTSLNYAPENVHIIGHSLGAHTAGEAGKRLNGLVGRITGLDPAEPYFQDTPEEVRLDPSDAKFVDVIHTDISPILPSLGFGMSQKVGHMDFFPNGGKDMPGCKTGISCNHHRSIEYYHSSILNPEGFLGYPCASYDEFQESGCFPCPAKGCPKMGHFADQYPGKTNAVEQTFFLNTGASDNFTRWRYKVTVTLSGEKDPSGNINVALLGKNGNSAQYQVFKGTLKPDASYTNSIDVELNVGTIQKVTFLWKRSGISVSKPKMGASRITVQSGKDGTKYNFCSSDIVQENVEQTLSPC
The assay is described as follows: Inhibition of recombinant guinea pig PL-RP2 expressed in Aspergillus oryzae at 4:1 molar excess compound concentration preincubated for 30 mins at 25 degreeC relative to control.

Assay [2] concerns the target T1, Pancreatic lipase-related protein 2 (Cavia porcellus). The assay is described as follows: Inhibition of recombinant guinea pig PL-RP2 expressed in Aspergillus oryzae at 20:1 molar excess compound concentration preincubated for 30 mins at 25 degreeC relative to control.
The target is the same in assay [3]. The assay is described as follows: Inhibition of recombinant guinea pig PL-RP2 expressed in Aspergillus oryzae preincubated for 30 mins at 25 degreeC.
Assay [4] concerns the target T2, Gastric triacylglycerol lipase (Canis lupus familiaris) (UniProt P80035).
T2 sequence (whole entry): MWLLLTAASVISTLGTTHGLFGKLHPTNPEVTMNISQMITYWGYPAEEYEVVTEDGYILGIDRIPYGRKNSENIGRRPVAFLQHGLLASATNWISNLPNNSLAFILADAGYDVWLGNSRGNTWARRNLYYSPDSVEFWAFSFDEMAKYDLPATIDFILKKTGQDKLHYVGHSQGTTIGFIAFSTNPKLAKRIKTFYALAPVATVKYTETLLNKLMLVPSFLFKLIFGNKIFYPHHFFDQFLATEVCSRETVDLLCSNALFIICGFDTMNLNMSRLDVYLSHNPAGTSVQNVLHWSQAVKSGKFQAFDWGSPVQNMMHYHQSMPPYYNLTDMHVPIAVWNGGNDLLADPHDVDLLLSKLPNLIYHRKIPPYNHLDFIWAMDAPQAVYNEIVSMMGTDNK
The assay is described as follows: Inhibition of recombinant dog gastric lipase at 4.1 mg/ml under gastric phase at pH 5.5 using liquid test meal measured up to 30 mins relative to control. The note with it: time min <=30. In short, it runs like this: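 Gastric phase: 15 mL liquid or solid test meal (506 mg TAG) premixed with 734 µL of 4.1 mg/mL DMSO stock (2.94 mg, 7.262 µmol), then DGL to 17 µg/mL final, pH 5.5, 37 °C, stirred. Samples at 1, 15, 29 min; residual DGL activity by pH-stat; lipolysis level from TLC-FID of lipid extracts. DMSO-only controls; n = 3.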

Assay [5] has as its target T3, Pancreatic triacylglycerol lipase (Sus scrofa) (UniProt P00591).
T3 sequence (whole entry): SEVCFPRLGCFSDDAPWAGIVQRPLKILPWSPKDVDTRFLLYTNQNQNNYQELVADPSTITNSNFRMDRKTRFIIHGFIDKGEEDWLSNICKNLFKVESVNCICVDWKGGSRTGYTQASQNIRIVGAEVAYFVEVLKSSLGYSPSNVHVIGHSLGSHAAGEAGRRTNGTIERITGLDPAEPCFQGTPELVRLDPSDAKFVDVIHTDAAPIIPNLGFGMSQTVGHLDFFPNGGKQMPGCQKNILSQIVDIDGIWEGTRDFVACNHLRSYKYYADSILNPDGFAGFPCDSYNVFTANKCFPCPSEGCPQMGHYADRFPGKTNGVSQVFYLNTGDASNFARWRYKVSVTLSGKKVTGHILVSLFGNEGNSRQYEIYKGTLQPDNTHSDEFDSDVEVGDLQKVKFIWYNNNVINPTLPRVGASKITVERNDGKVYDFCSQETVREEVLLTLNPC
The assay can be described thus: Inhibition of porcine pancreatic lipase assessed as lipolysis level at 4.1 mg/ml under duodenal phase at pH 6.5 using liquid test meal measured at 45 mins (reference value: 58 +/- 3.1 %). Also on record: scale not given: the % may be the effect or the level left.

Assay [6] deals with T3, Pancreatic triacylglycerol lipase (Sus scrofa). The assay is described as follows: Inhibition of porcine pancreatic lipase assessed as lipolysis level at 4.1 mg/ml under duodenal phase at pH 6.5 using solid test meal measured at 90 mins (reference value: 45.4 +/- 1.4 %). The arrangement: scale not given: the % may be the effect or the level left.
Assay [7] has the same target. The note with it: dose 4.9 mg/ml, time 30-90 min.

Consider `O=c1oc(OCCOCc2ccccc2)nn1-c1cccc(Oc2ccccc2)c1`, for which the inhibition was determined as 60.6% in assay [1], 62.1% in assay [2] and 100% in assay [4]. In addition, the XI50 in assay [3] came out at 0.64 molar excess. Besides, the Activity came to 48.1% in assay [5] and 33.7% in assay [6].
Turning to `CCCCCCCCCCC[C@@H](C[C@@H]1OC(=O)[C@H]1CCCCCC)OC(=O)[C@@H](CC(C)C)NC=O`, in assay [7], the inhibition was found to be 100%.

The term inhibition denotes the share of the control response that was lost under treatment.
